pIC50: −log10 of the molar value. Calls of active or inactive are those of the source. No cut-off for these calls is given here.
Tests used:
[1] = tested on: Glutamate receptor ionotropic, AMPA 1 (GluA1i); test: Antagonist activity at GluR1 expressed in Xenopus laevis oocytes assessed as inhibition of glutamate-induced current at -40mV holding potential by two-electrode voltage-clamp electrophysiology; settings: Oocyte
[2] = Selectivity ratio of IC50 for NR1-1a/NR2A receptor to IC50 for GluR1
[3] = tested on: Glutamate receptor ionotropic, AMPA 1 (GluA1i); test: Antagonist activity at GluR1 expressed in Xenopus laevis oocytes assessed as inhibition of glutamate-induced current at -80mV holding potential by two-electrode voltage-clamp electrophysiology; settings: Oocyte
[4] = target: T1, Glutamate NMDA receptor; GRIN1/GRIN2A (Homo sapiens, UniProt Q05586+Q12879); test: Antagonist activity at NR1-1a/NR2A receptor expressed in Xenopus laevis oocytes assessed as inhibition of glutamate/glycine-induced current at -60mV holding potential by two-electrode voltage-clamp electrophysiology; format: functional, cell-based, Oocyte
Summary of the method: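 Two-electrode voltage clamp at -60 mV holding potential on Xenopus oocytes expressing homomeric GluA1i or heteromeric GluN1/2A. Antagonist was co-applied with agonist: 100 μM glutamate for GluA1i, and 100 μM glutamate plus 100 μM glycine for GluN1/2A. IC50 came from concentration-inhibition curves of normalized currents (n = 3). The error term is given as the % difference between the IC50 and antilog(logIC50 + SEM).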

[5] = target: T1, Glutamate NMDA receptor; GRIN1/GRIN2A; test: Antagonist activity at NR1-1a/NR2A receptor expressed in Xenopus laevis oocytes assessed as inhibition of glutamate/glycine-induced current at -80mV holding potential by two-electrode voltage-clamp electrophysiology; format: functional, cell-based; settings: Oocyte
Summary of the method: (§1)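 Holding-potential dependence was measured in oocytes expressing GluA1i or GluN1/2A at -40, -60 and -80 mV by two-electrode voltage clamp. One fixed toxin concentration, chosen from the -60 mV concentration-response data, was co-applied with 100 μM glutamate (GluA1i) or with glutamate plus glycine at 100 μM each (GluN1/2A). The read-out was the reduction in receptor current.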

[6] = tested on: Glutamate receptor ionotropic, AMPA 1 (GluA1i); test: Antagonist activity at GluR1 expressed in Xenopus laevis oocytes assessed as inhibition of glutamate-induced current at 0.1 uM at -60mV holding potential by two-electrode voltage-clamp electrophysiology; settings: Oocyte
[7] = target: T1, Glutamate NMDA receptor; GRIN1/GRIN2A; test: Antagonist activity at NR1-1a/NR2A receptor expressed in Xenopus laevis oocytes assessed as inhibition of glutamate/glycine-induced current at -40mV holding potential by two-electrode voltage-clamp electrophysiology; format: functional, cell-based; settings: Oocyte
Summary of the method: as §1

[8] = target: T1, Glutamate NMDA receptor; GRIN1/GRIN2A; test: Antagonist activity at NR1-1a/NR2A receptor expressed in Xenopus laevis oocytes assessed as inhibition of glutamate/glycine-induced current at 10 uM at -60mV holding potential by two-electrode voltage-clamp electrophysiology; format: functional, cell-based; settings: Oocyte
Summary of the method: (§2)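 Single-concentration screen at 0.1 and 10 μM by two-electrode voltage clamp (-60 mV) in Xenopus oocytes. Toxin was co-applied with 100 μM glutamate (GluA1i) or with 100 μM glutamate plus 100 μM glycine (GluN1/2A). Percent inhibition was taken from the decrease in agonist-evoked current.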

[9] = target: T1, Glutamate NMDA receptor; GRIN1/GRIN2A; test: Antagonist activity at NR1-1a/NR2A receptor expressed in Xenopus laevis oocytes assessed as inhibition of glutamate/glycine-induced current at 0.1 uM at -60mV holding potential by two-electrode voltage-clamp electrophysiology; format: functional, cell-based; settings: Oocyte
Summary of the method: as §2

SMILES | inhibition [1] | Ratio IC50 [2] | inhibition [3] | pIC50 [4] | inhibition [5] | inhibition [6] | inhibition [7] | inhibition [8] | inhibition [9]
CCCC(=O)N[C@@H](CC1CCCCC1)C(=O)NCCCNCCCCNCCCN | Active | 137 | Active | 5.36 | Active | 35% | Active | – | –
NCCCNCCCCNCCCNC(=O)[C@H](CC1CCCCC1)NC(=O)Cc1cccc2ccccc12 | Active | 1 | Active | 7.33 | Active | 35% | Active | 92% | 63%
NCCCNCCCCNCCCNC(=O)[C@H](CC1CCCCC1)NC(=O)c1ccc(-c2ccccc2)cc1 | Active | 17 | Active | 5.84 | Active | 35% | Active | – | –
NCCCNCCCCNCCCNC(=O)[C@H](CCCNC(=O)Cc1ccccc1)NC(=O)C1CCCCC1 | – | – | – | 5.99 | – | 35% | – | – | –
NCCCNCCCCNCCCNC(=O)[C@H](CNC(=O)Cc1ccccc1)NC(=O)C1CCCCC1 | – | – | – | 5.55 | – | 35% | – | – | –
NCCCNCCCCNCCCNC(=O)[C@H](CC1CCCCC1)NC(=O)C1CC1 | – | – | – | 5.59 | Active | – | Active | – | –
NCCCNCCCCNCCCNC(=O)[C@H](CC1CCCCC1)NC(=O)C1CCCCC1 | Active | 31 | Active | 6.18 | Active | 35% | Active | – | –
CCCC(=O)N[C@@H](Cc1ccc(O)cc1)C(=O)NCCCNCCCCNCCCN [PHILANTHOTOXIN 343] | – | – | – | 5.56 | Active | – | Active | 61% | 9%
NCCCNCCCCNCCCNC(=O)[C@H](CC1CCCCC1)NC(=O)CC12CC3CC(CC(C3)C1)C2 | Active | 8 | Active | 6.10 | Active | 35% | Active | – | –
